Kd data for two molecules are collected here from publication PMC10467613 (RSC Chemical Biology, 2023).

Assay [1] addresses T1, HsIYD containing 2′-deoxyFMN (Homo sapiens, UniProt Q6PHW0, DEL2-31).
T1 sequence (Q6PHW0 32-289): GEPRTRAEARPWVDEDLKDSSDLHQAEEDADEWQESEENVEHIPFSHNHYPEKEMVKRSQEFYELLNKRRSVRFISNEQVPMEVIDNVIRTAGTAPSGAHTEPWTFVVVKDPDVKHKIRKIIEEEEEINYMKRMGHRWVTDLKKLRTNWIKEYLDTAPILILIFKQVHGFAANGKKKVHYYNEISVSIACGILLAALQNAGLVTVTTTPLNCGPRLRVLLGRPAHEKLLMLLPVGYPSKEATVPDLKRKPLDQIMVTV
In words: flavin fluorescence quenching titration. In kind it is binding. A digest of the protocol: (§1)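 Enzyme: human IYD lacking residues 2–31 (SUMO fusion, tag removed) or T. neapolitana IYD (C-terminal His6; dithionite wash first). FMN was stripped on a Ni column with up to 1.5 M guanidinium HCl, then reloaded with 200 μM 2′-deoxyFMN for 4 h at 4 °C. Ligand was titrated into 3 μM enzyme in 100 mM potassium phosphate pH 7.4 at 25 °C. Flavin fluorescence (ex 450/em 516 nm) was read 2 min after each addition. Kd was fitted from ΔF/F0 versus total enzyme and total ligand.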

The target of assay [2] is T2, TnIYD containing 2′-deoxyFMN (Thermotoga neapolitana, UniProt B9K712).
T2 sequence (B9K712 1-186): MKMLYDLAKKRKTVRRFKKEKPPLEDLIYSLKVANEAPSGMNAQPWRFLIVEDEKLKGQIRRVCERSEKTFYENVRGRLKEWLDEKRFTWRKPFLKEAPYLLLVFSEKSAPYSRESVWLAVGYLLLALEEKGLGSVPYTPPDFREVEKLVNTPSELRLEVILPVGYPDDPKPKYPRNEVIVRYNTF
In words: flavin fluorescence quenching titration. It is filed as binding. A digest of the protocol: as §1

Structures are written as SMILES.

A word on the Kd: it is the concentration at which binding is half-saturated. In assay [1], `N[C@@H](Cc1ccc(O)c(F)c1)C(=O)O` [F-Tyr, 3-Fluoro-L-tyrosine] returned a Kd of 1500 ± 70 µM. `COc1ccc(C[C@H](N)C(=O)O)cc1I` [O-Me I-Tyr] registered a Kd in assay [2] of 6.3 ± 0.7 µM.
